pIC50: −log10 of the molar value. Activity calls are given as the source filed them. The rule behind the calls is not given here.
Columns and labels:
[1] = molecular target: Serine/threonine-protein kinase mTOR (Homo sapiens) (UniProt P42345); test: Inhibition of mTOR in human MDA-MB-231 cells assessed as reduction in p-S6K level at 0.25 to 0.5 uM by Western blot analysis; type: cell-based; conditions: dose 0.25-0.5 µM
Outline: (§1)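 Cells seeded at 5 × 10^5 per 100 mm dish and allowed to attach overnight. Treated with compound or DMSO for 72 h (HGF 100 ng/mL added for MDA-MB-231). Lysed in RIPA buffer with protease inhibitors. 30 μg protein run on SDS-PAGE, transferred to PVDF, blocked in 5% BSA/TBST. Primary antibodies overnight at 4 °C, HRP secondary antibodies, chemiluminescent detection.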

[2] = molecular target: Serine/threonine-protein kinase mTOR (Homo sapiens) (UniProt P42345); test: In vivo inhibition of mTOR in human MCF7 cells xenografted in athymic nude mouse assessed as downregulation of phosphorylated 4E-BP1 level at 10 mg/kg, ip
[3] = molecular target: Serine/threonine-protein kinase mTOR (Homo sapiens) (UniProt P42345); test: Inhibition of mTOR in human MDA-MB-231 cells assessed as reduction in phosphorylated 4E-BP1 level at 0.25 to 0.5 uM by Western blot analysis; type: cell-based; conditions: dose 0.25-0.5 µM; outline: as §1
MCF-10A = test: Cytotoxicity against human MCF-10A cells at 6 times of IC50 incubated for 24 hrs by MTT assay; type: toxicity, cell-based
Outline: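 MCF-10A cells seeded at 3 × 10^4/well and allowed to attach overnight. Treated with compound in serum-free medium, in triplicate, for 24 h; vehicle wells got the maximum DMSO amount. Doxorubicin (10 μM) was the positive control. MTT for 4 h, formazan dissolved in DMSO, A570 blank-subtracted. Cell numbers from a standard curve; viability expressed versus DMSO wells.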

MCF7 [4] = test: Inhibition of colony formation in human MCF7 cells assessed as reduction in colony diameter at 0.6 uM incubated for 8 days by inverted phase contrast microscopic analysis (reference value: 50 micrometer); type: functional; conditions: time 8 day
Outline: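 Soft agar assay: 5 × 10^3 MCF-7 cells per well in a cell/agar matrix layered over a base agar layer. Overlaid with 10% serum medium containing 0.2 or 0.6 μM compound, or DMSO. Colonies photographed under inverted phase-contrast microscopy after 8 days. Matrix then solubilized, MTT added (4 h, 37 °C), detergent added, A570 read. Growth normalized to DMSO.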

mTORC2 (Homo sapiens) [5] = molecular target: T1, mTORC2 (Homo sapiens) (UniProt P42345+Q6R327+Q9BVC4+Q9BPZ7); test: Inhibition of mTORC2 in human MCF7 cells assessed as reduction in Akt phosphorylation at Ser473 residue at 0.25 to 0.5 uM by Western blot analysis; type: cell-based; conditions: dose 0.25-0.5 µM; outline: as §1
mTORC2 (Homo sapiens) [6] = molecular target: T1, mTORC2 (Homo sapiens); test: Inhibition of mTORC2 in human MDA-MB-231 cells assessed as reduction in Akt phosphorylation at Ser473 residue at 0.25 to 0.5 uM by Western blot analysis; type: cell-based; conditions: dose 0.25-0.5 µM; outline: as §1
MDA-MB-231 = test: Antimigratory activity in human MDA-MB-231 cells assessed as inhibition of cell migration after 23 hrs by scratch wound healing assay; type: functional, cell-based
Outline: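 Cells seeded at 1 × 10^5/well and grown to a confluent monolayer, then scratched with a 200 μL pipet tip. Held 5 h in serum-free medium, then given medium with HGF (100 ng/mL) plus compound or DMSO. Norstictic acid (15 μM) was the positive control. Wound width photographed at 0 h and followed up to 24 h; cells MeOH-fixed. Percent migration from wound thickness versus DMSO wells; IC50 calculated.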

MCF7 [7] = test: Antiproliferative activity against human MCF7 cells incubated for 72 hrs by MTT assay; type: functional, cell-based; conditions: MCF7, 72 h
Outline: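 Cells seeded at 5 × 10^3/well and allowed to attach overnight, then washed with PBS. Compound diluted from 10 mM DMSO stock into medium (100 ng/mL HGF added for c-Met-expressing cells), in triplicate, 72 h at 37 °C. MTT added for 4 h, formazan dissolved in DMSO, absorbance read at 570 nm. Cell numbers taken from a standard curve; IC50 calculated.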

[8] = molecular target: Serine/threonine-protein kinase mTOR (Homo sapiens) (UniProt P42345); test: In vivo inhibition of mTOR in human MDA-MB-231/GFP cells xenografted in athymic nude mouse assessed as downregulation of phosphorylated S6K level at 10 mg/kg, ip
MCF7 [9] = test: Induction of autophagy in human MCF7 cells assessed as increase in beclin-1 level at 0.4 to 0.8 uM by Western blotting analysis; type: functional, cell-based; conditions: dose 0.4-0.8 µM; outline: as §1

inhibition [1]: Active
inhibition [2]: Active
inhibition [3]: Active
inhibition (mTORC2 (Homo sapiens) [5]): Active
inhibition (mTORC2 (Homo sapiens) [6]): Active
pIC50 (MDA-MB-231; MDA-MB-231, 23 h): 6.29
pIC50 (MCF7 [7]): 6.55
inhibition [8]: Active
SMILES: CC(=O)C1=C(O)C=C2Oc3c(C(=O)/C=C/c4ccc(OC(F)(F)F)cc4)c(O)c(C)c(O)c3[C@]2(C)C1=O
Activity (MCF-10A): Non-Toxic
Activity (MCF7 [4]): 122 um
Activity (MDA-MB-231): Dose-Dependent Effect
Activity (MCF7 [9]): Active

— ChEMBL document CHEMBL5252537, “Usnic Acid Benzylidene Analogues as Potent Mechanistic Target of Rapamycin Inhibitors for the Control of Breast Malignancies” (J Nat Prod, 2017)
